TDP2 inh – TDP2 (human) inhibition, absorbance primary screen | O95551 | recombinant TDP2, T5PNP hydrolysis, p-nitrophenol absorbance 415 nm | inhibition, % at 12.8 µM | 370,000 tested, 0.34% active;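 active means inhibition above the mean of all tested compounds plus 3 SD, set per campaign, cut at about 25% in these data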;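 further: 0% = DMSO with enzyme and 100% = buffer with substrate but no TDP2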
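Material: recombinant human TDP2; quantity: TDP2 enzyme at 120 nM final; medium: Tris-HCl pH 7.5 with MgCl2; compound: single concentration, 12.8 µM nominal, with 1% DMSO; incubation: 2 h enzyme incubation at 37 °C; signal: epi absorbance; measure: percent inhibition; benchmarks: high control without enzyme, low control DMSO plus TDP2; repeats: singlicate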
SIAE inh – blocks human sialic acid acetylesterase | inhibition, % at 9.66 µM | Q9HAT2 | 370,000 tested, 0.69% active | SIAE FP-Rh probe binding, fluorescence polarization;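 active means inhibition above a cutoff: mean of compounds within the control limits plus 3 SD of those, cut at about 17% in these data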;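 further: 0% = plate median of compound wells and 100% = probe without SIAE protein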
Target sequence (Q9HAT2 whole entry, looked up): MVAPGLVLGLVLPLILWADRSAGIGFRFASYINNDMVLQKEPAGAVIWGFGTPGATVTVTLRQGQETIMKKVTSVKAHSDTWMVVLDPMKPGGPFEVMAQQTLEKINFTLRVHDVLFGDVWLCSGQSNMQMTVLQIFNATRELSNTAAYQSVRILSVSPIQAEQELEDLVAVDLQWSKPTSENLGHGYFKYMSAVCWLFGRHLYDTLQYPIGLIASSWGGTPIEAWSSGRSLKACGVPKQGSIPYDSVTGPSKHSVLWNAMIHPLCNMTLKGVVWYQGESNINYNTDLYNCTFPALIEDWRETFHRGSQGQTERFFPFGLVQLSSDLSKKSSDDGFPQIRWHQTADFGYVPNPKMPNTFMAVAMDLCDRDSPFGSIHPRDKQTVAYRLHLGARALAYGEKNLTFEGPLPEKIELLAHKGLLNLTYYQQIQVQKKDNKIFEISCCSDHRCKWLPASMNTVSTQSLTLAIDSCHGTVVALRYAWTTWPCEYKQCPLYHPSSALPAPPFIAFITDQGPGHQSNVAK
ABHD4 inh – inhibits mouse alpha/beta hydrolase domain 4; inhibition, % at 8.92 µM; 370,000 tested, 0.54% active; purified mABHD4, FP-Rh probe fluorescence polarization; Q8VD66;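 active means inhibition exceeding the mean over every tested compound plus 3 SD, cut at about 30% in these data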;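 further: 0% = plate median of compound wells and 100% = S159A mutant with DMSO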
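Assay system: wild-type mouse ABHD4 protein; compound: single nominal dose of 8.92 µM, 0.89% DMSO final; schedule: 45 min + 60 min at 25 °C; measured by: FP readout, ex 525 nm / em 598 nm; evaluation: % inhibition of FP-Rh probe binding versus controls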
LEDGF integ inh – blocks HIV-1 LEDGF/p75-dependent DNA integration; TR-FRET IN-LEDGF/p75 DNA integration, Eu/Cy5; inhibition, % at 3.7 µM; 370,000 tested, 0.64% active; AID 743269;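 active means inhibition above the screen-wide mean plus 3 SD, cut at about 13% in these data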;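 further: signal is the Cy5 over europium emission ratio at 671 and 618 nm; 0% = plate median of compound wells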
HTRA1 inhibitor – inhibitors of human serine peptidase HTRA1. Q92743. AID 504803. 340,000 tested, 0.5% active. recombinant HTRA1, FP-rhodamine activity-based probe, fluorescence polarization. inhibition, % at 5.96 µM; in the data active means inhibition above about 36%;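 further: 0% = enzyme with DMSO and 100% = wells lacking enzyme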
TCR CD3 inh – blocks the human TCR-CD3 interaction; TAMRA-labeled TCR probe fluorescence, biochemical; inhibition, % at 9.4 µM; 360,000 tested, 0.37% active; in the data active means inhibition above about 19%;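 further: recombinant mutant TCR 2C K166C tagged with TAMRA read by polarization; 0% = receptor in buffer alone and 100% = receptor with positive control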
ABHD4 confirm – ABHD4 (mouse) inhibition, FP confirmation; purified mABHD4, FP-Rh probe fluorescence polarization; inhibition, % at 8.92 µM; shares compounds with ABHD4 inh; 1,800 tested, 55% active;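 active means mean inhibition across replicates above the hit cutoff set in the primary screen, cut at about 30% in these data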;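 further: 0% = wild-type ABHD4 with DMSO and 100% = catalytically dead S159A mutant with DMSO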
SIAE confirm – confirmation of human SIAE inhibitors | shares compounds with SIAE inh | SIAE FP-Rh activity-based probe, fluorescence polarization | inhibition, % at 9.66 µM | 2,300 tested, 13% active | AID 1117263;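 active means mean inhibition of the replicates above the hit cutoff set in the primary screen, cut at about 17% in these data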;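 further: 0% = SIAE with DMSO and probe and 100% = probe without SIAE; inhibitors lower polarization as more probe stays unbound to SIAE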
* marks the source's active call; other numbers are inactive results; . = no result shown. Compounds with a hit are over-represented: about 2.2% of the library has one in this group of screens.

SMILES	TDP2 inh	SIAE inh	ABHD4 inh	LEDGF integ inh	HTRA1 inhibitor	TCR CD3 inh	ABHD4 confirm	SIAE confirm
COc1cc(OC)cc(C(C)c2ccc(C)cc2)c1 (configuration not stated)	-1.7	-2.9	-3.2	1.5	.	.	.	.
COC(=O)[C@]12C[C@H](CC(=O)NCc3ccc(C)o3)C(=O)N(CCC3=CCCCC3)C1=C[C@H](C1CCCC1)O[C@@H]2C	-2.0	1.5	3.7	-2.2	.	.	.	.
Cc1nn(-c2cccc(Cl)c2)c2c1C(c1ccncc1)C(C#N)=C(N)O2 (configuration not stated)	21.6	19.7*	48.1*	0.2	31.4	-6.0	50.2*	7.9
COc1ccc(Cn2cc(CN3CCOCC3)nn2)cc1	5.1	1.6	2.3	-4.2	.	2.2	.	.
CC(C)(C)OC(=O)N1CCC2CCN(S(=O)(=O)c3ccccc3)CC21 (configuration not stated)	-9.3	5.0	0.5	-1.4	.	-2.9	.	.
CNC(=O)c1ccc(-c2sc3nc(N4CCOCC4)c4c(c3c2N)CCCC4)o1	3.0	21.9*	31.9*	-0.6	11.8	0.8	27.2	4.9
O=C(N/N=C/c1c(O)ccc2ccccc12)c1cccnc1	-4.0	26.9*	30.4*	-8.7	30.6	7.5	32.3*	-3.6
O=C1N=c2ccccc2=C1c1sc(=S)n(-c2ccc(O)cc2)c1O	6.6	21.9*	38.1*	-2.3	8.0	3.0	25.2	6.0
C/C(=N\Nc1nc(-c2cc(C)ccc2C)cs1)c1cc2ccccc2oc1=O	-18.7	-11.1	-4.8	7.9	-2.5	10.5	.	.
N/C(Cc1cccc2ccccc12)=N\OC(=O)c1ccccc1F	10.1	41.3*	47.7*	4.1	0.7	15.0	3.1	-7.7
COc1ccc(N(CC(=O)Nc2cccc(SC)c2)S(C)(=O)=O)cc1Cl	-2.0	-4.9	-14.0	0.6	-22.7	-2.2	.	.
C[C@@H]1CN([C@@H](C)CO)C(=O)c2cc(Br)cnc2O[C@@H]1CN(C)C(=O)c1ccc(F)cc1	7.6	1.9	-5.3	0.7	.	8.1	.	.
CCCCCCCCNS(=O)(=O)CC1NCc2cc(OC)ccc21 (configuration not stated)	-2.9	-8.0	3.0	-0.3	.	.	.	.
Nc1[nH]c(C(=O)c2ccccc2)c(-c2ccc(Cl)cc2Cl)c1C(=O)NCCc1c[nH]c2ccccc12	-1.4	18.9*	32.8*	-3.2	.	4.2	25.9	14.7
Nc1nc(N)c2cc(CNc3ccc(Cl)c(Cl)c3)ccc2n1	-8.8	39.4*	37.5*	-2.2	-6.3	-10.0	35.7*	46.1*
Oc1ccccc1Nc1nc(NCc2ccccc2)c2ccccc2n1	-4.9	20.7*	42.9*	-8.6	15.3	4.0	54.8*	6.2
C[C@@H]1CN([C@@H](C)CO)C(=O)CCCn2cc(nn2)CO[C@H]1CN(C)C(=O)Nc1ccc2c(c1)OCO2	0.9	3.9	4.0	-3.2	.	9.6	.	.
COc1cc(/C=C/CNC[C@H]2O[C@@H](n3ccc(N)nc3=O)[C@H](O)[C@@H]2O)ccc1O	10.5	5.3	1.8	-2.7	-1.0	-6.2	.	.
Fc1ccccc1-c1ccc(/C=N/Nc2nc3ccccc3[nH]2)o1	-7.8	34.5*	40.1*	10.8	18.3	-5.3	46.1*	34.5*
C[C@H](O)[C@@H]1C(=O)N2CCc3c([nH]c4c(-c5ccc6c(c5)OCO6)cccc34)[C@@H]2C[C@@H]1N(C)C(=O)NC1CCCCC1	-8.2	1.4	-0.1	-4.0	.	0.1	.	.
Cc1cc2ccccc2n1CCNC(=O)Cc1cccc2ccccc12	7.6	21.8*	45.8*	4.1	36.1	67.9*	-18.5	-2.4
CC(C)CNC(=O)OCc1cn(Cc2cccc(C(F)(F)F)c2)nn1	-0.3	1.2	0.8	-0.4	.	.	.	.
COc1ccc(CN2C3=N[C@H](c4ccccc4)CC(=O)N3/C(=C\c3ccccc3)C2c2ccco2)c(OC)c1 (some centres not stated)	-4.2	-1.9	2.1	-2.0	.	.	.	.
COC(=O)C1=C(C)N(Cc2cccc(C(F)(F)F)c2)C(=NCc2ccc3c(c2)OCO3)NC1c1cccc(Cl)c1 (configuration not stated)	-2.4	-1.9	25.7	0.7	.	-9.8	.	.
CCC(C)N(C(C)CC)S(=O)(=O)c1ccc2[nH]c(=O)oc2c1 (configuration not stated)	-7.9	9.1	-5.2	-1.7	.	.	.	.
COc1ccc(-c2cc(C(=O)N=Nc3c(O)[nH]c4ccccc34)[nH]n2)cc1	0.4	4.8	-8.2	-4.0	.	.	.	.
Cc1ccccc1NC(=O)NC1(C(=O)N2CCOCC2)CCCCC1	-7.0	-1.2	-3.6	5.3	6.2	-6.0	.	.
Cc1cccc(-n2nc3c(c2NC(=O)c2ccco2)CS(=O)C3)c1C (configuration not stated)	15.6	-4.1	5.3	-2.3	-0.6	1.5	.	.
Cc1csc(N/N=C/c2ccc(O)c([N+](=O)[O-])c2)n1	9.4	17.4*	50.0*	0.0	20.0	13.4	83.3*	-3.2
Cc1ccc(-n2c(SCC(=O)Nc3ccc(OCc4ccccc4)cc3)nnc2-c2ccccc2)cc1	10.0	1.4	1.0	0.3	.	.	.	.
